Columns and labels:
MurJ = test: Native mass spectrometry, direct binding to MurJ; conditions: 3 µM compound added to MurJ
How it was run: (§1)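 Purified MurJ was buffer-exchanged into 200 mM ammonium acetate pH 8.0 with 2× critical micelle concentration LDAO and infused via gold-coated capillaries. Settings were capillary 1.1 kV, m/z 1,000–20,000, S-lens RF 100%, HCD 200 V, trapping gas 7.5, 200 °C, resolution 12,500, noise level 3, and no in-source dissociation.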

MurJ:lipid II complex = test: Native mass spectrometry, MurJ:lipid II complex; type: binding; conditions: 5 µM MurJ with 3 µM lipid II, then 7 µM compound
How it was run: as §1

HEK293 cells = test: MTT viability assay, HEK293; type: cell-based, human; conditions: 500 μg/mL, 48 h, relative to 1% (v/v) DMSO vehicle control; n = 3
How it was run: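 HEK293 cells were kept in DMEM with 10% (v/v) FBS, 1% (v/v) penicillin/streptomycin and 4.5 g/L glucose at 37 °C, 5% CO2, passaged tri-weekly. MTT viability was measured after test compound at 500 μg/mL and normalized to 1% (v/v) DMSO vehicle. The positive control was the cytotoxic peptide NaD1 at 50 μM. Three technical replicates were run, with unpaired two-tailed Student's t tests.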

acetyl-Lys-D-Ala-D-Lac = test: Microscale thermophoresis binding, D-Ala-D-Lac tripeptide; conditions: MST, fluorescently labeled tripeptide, 25 °C; N = 3, ±S.D.; n.b.: no binding
How it was run: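 The tripeptide was labelled with an amine-reactive red NHS dye and mixed 1:1 with aqueous test compound (final 200 μM to 6.1 nM). Mixtures were incubated 5 min at 25 °C and read at 25 °C with 20% LED and 20% IR laser power (30 s on, 5 s off). The thermophoresis + T-jump signal from three independent runs was fitted to a single-site binding model.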

[1] = test system: VIE (5 strains), ATCC® MP-1™ panel; test: MIC, extended VIE panel; type: cell-based, Enterococci; conditions: range over 5 strains, broth microdilution, 37 °C, 20 h
[2] = test system: peptidoglycan precursors D-Ala-D-Lac; conditions: remodeling of peptidoglycan precursors from D-Ala-D-Ala to D-Ala-D-Lac; cited from earlier work

CN[C@H](CC(C)C)C(=O)N[C@H]1C(=O)N[C@@H](CC(N)=O)C(=O)N[C@H]2C(=O)N[C@H]3C(=O)N[C@H](C(=O)N[C@H](C(=O)O)c4cc(O)cc(O)c4-c4cc3ccc4O)[C@H](O)c3ccc(c(Cl)c3)Oc3cc2cc(c3O[C@@H]2O[C@H](CO)[C@@H](O)[C@H](O)[C@H]2O[C@H]2C[C@](C)(N)[C@H](O)[C@H](C)O2)Oc2ccc(cc2Cl)[C@H]1O [Vancomycin]
Direct binding to MurJ (native mass spectra) (MurJ): no binding was observed | Ternary complex formation with MurJ:lipid II (native mass spectra) (MurJ:lipid II complex): expected ternary complex was formed | Viability of HEK293 cells (MTT) (HEK293 cells): significant decrease in the viability | KD, acetyl-Lys-D-Ala-D-Lac (acetyl-Lys-D-Ala-D-Lac): no binding was observed | MIC, VIE (5 strains) [1]: 8 to 16 µg/mL | Reduction of vancomycin binding and antimicrobial activity [2]: 1,000 fold

From paper PMC10104512 (Proceedings of the National Academy of Sciences of the …, 2023)
